# Data published in ChEMBL document CHEMBL4699638, “A Multipronged Approach Establishes Covalent Modification of β-Tubulin as the Mode of Action of Benzamide Anti-cancer Toxins” (J Med Chem, 2020).
# The source made the active and inactive calls. No cut-off for these calls is given here.
# Key:
# [1] = tested on: 518T2; experiment: Binding affinity to beta-tubulin in mouse 518T2 cells at 0.05 to 50 uM measured after 1.5 hrs using Alexa Fluor 532 dye by copper-mediated click reaction based SDS PAGE analysis; type: cell-based; settings: dose microM 0.05-50, time 1.5 hrs
# Method in brief: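 518T2 cells were plated at 1 million per well in DMEM with 5% FBS. The next day, alkyne probe in DMSO was added at 50 nM to 50 μM for 1.5 h at 37 °C in 5% CO2. Cells were washed, lysed in 1% SDS buffer (50 mM HEPES pH 7.4, 10 mM KCl, 2 mM MgCl2, benzonase), click-reacted with Alexa Fluor 532 azide and resolved by SDS-PAGE fluorescence.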
# [2] = tested on: 518T2; experiment: Binding affinity to beta-tubulin in mouse 518T2 cells measured after 1.5 hrs using diazo biotin azide dye by silver staining based based SDS PAGE analysis; type: cell-based
# Method in brief: (§1)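 518T2 cells were grown at large scale (100 mg protein per condition) and treated with covalent or non-covalent alkyne probe. Lysates were clicked to 100 μM diazo biotin azide, acetone-precipitated, resolubilized in 4% SDS/PBS, and captured on streptavidin beads for 1 h at 25 °C. Eluates were run on silver-stained SDS-PAGE or analyzed by nano-LC-MS/MS (Orbitrap, HCD). Peptide abundance was normalized to the non-covalent probe sample.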
# [3] = biological target: Tubulin beta-5 chain (Mus musculus) (UniProt P99024); experiment: Binding affinity to beta5-tubulin in mouse 518T2 cells measured after 1.5 hrs by LC-MS/MS analysis; type: cell-based; method in brief: as §1
# [4] = (§2) Anticancer activity against mouse 319N1 cells assessed as reduction in cell viability measured after 72 hrs by celltiter-glo assay; type: functional, cell-based; settings: 319N1, 72 h
# Method in brief: (§3)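 Cells seeded in duplicate at 10,000 per well in DMEM with 5% FBS and incubated overnight. Compounds were then added as a 10-point dose response. After 72 h, viability was read by CellTiter-Glo luminescence, with the reagent diluted 1:1 in PBS/1% Triton-X. Values were normalized to DMSO-treated cells and IC50 was derived from curve fitting.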
# [5] = biological target: Tubulin beta-5 chain (Mus musculus) (UniProt P99024); experiment: Binding affinity to beta5-tubulin (217 to 241 residues) in mouse 518T2 cells measured after 1.5 hrs by LC-MS/MS analysis; type: cell-based; method in brief: as §1
# [6] = tested on: 518T2; experiment: Binding affinity to beta-tubulin in mouse 518T2 cells at 0.1 to 50 uM measured after 1.5 hrs using Alexa Fluor 532 dye by copper-mediated click reaction based SDS PAGE analysis; type: cell-based; settings: dose microM 0.1-50, time 1.5 hrs
# Method in brief: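 Competition assay in 518T2 cells (1 million per well, DMEM with 5% FBS). Test analogs in DMSO were dispensed first at 100 nM to 50 μM and the cells plated onto them. The next day, alkyne probe (5 μM) was added for 1.5 h at 37 °C. Lysis was in 1% SDS HEPES buffer, followed by a click reaction with fluorescent azide, SDS-PAGE, and EC50 from displacement of the p50 band.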
# [7] = tested on: 319N1; experiment: Anticancer activity against mouse 319N1 clone D cells assessed as reduction in cell viability measured after 72 hrs by celltiter-glo assay; type: functional, cell-based; method in brief: as §3
# [8] = tested on: 319N1; experiment: Anticancer activity against mouse 319N1 clone A cells assessed as reduction in cell viability measured after 72 hrs by celltiter-glo assay; type: functional, cell-based; method in brief: as §3
# [9] = tested on: 319N1; experiment: (§4) Anticancer activity against mouse 319N1 clone C cells assessed as reduction in cell viability measured after 72 hrs by celltiter-glo assay; type: functional, cell-based; method in brief: as §3
# [10] = tested on: 319N1; experiment: Anticancer activity against mouse 319N1 clone B cells assessed as reduction in cell viability measured after 72 hrs by celltiter-glo assay; type: functional, cell-based; method in brief: as §3
# [11] = tested on: 319N1; experiment: Anticancer activity against mouse 319N1 clone E cells assessed as reduction in cell viability measured after 72 hrs by celltiter-glo assay; type: functional, cell-based; method in brief: as §3
# [12] = tested on: 319N1; experiment: Anticancer activity against Msh2-deficient mouse 319N1 cells assessed as reduction in cell viability measured after 72 hrs by celltiter-glo assay; type: functional, cell-based; method in brief: as §3
# [13] = tested on: 319N1; experiment: as §2; type: functional, cell-based; method in brief: as §3
# [14] = as §4; type: functional, cell-based; settings: 319N1, 72 h; method in brief: as §3
# [15] = biological target: Tubulin beta-3 chain (Homo sapiens) (UniProt Q13509); experiment: Binding affinity to recombinant human C-terminal His-tagged beta3-tubulin expressed in insect cells assessed as reduction in microtubule growth by measuring microtubule growth rate at 10 uM measured up to 30 mins by microscopic analysis (reference value: 0.83 micrometer/min); settings: time min <=30
# Method in brief: (§5)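 Human αβ-tubulin (TUBA1B plus TUBB3 with cleavable C-terminal His-tag) was expressed in Tni insect cells. It was purified by Ni-affinity, TEV cleavage and anion exchange, then kept in BRB80 with 50 μM GTP. Growth was measured by DIC time-lapse at 30 °C on GMPCPP seeds in 144 mM PIPES pH 6.9 buffer with 1 mM GTP and 4% DMSO, over about 30 min. Compound was tested at 1, 5 and 10 μM; growth rates were measured per microtubule over two trials.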
# [16] = biological target: Tubulin beta-3 chain (Homo sapiens) (UniProt Q13509); experiment: Binding affinity to recombinant human C-terminal His-tagged beta3-tubulin expressed in insect cells assessed as reduction in microtubule growth measured up to 30 mins by microscopic analysis; settings: dose microM 1-10, time min <=30; method in brief: as §5
# [17] = organism: Bos taurus; experiment: Binding affinity to bovine brain beta-tubulin assessed as reduction in microtubule growth at 0.5 uM measured up to 30 mins by microscopic analysis; type: tissue-based; settings: time min <=30
# Method in brief: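 Microtubule growth from brain tubulin was imaged by time-lapse DIC microscopy at 30 °C on biotinylated GMPCPP seeds bound to neutravidin coverslips. Frames were taken every 50 ms and averaged in batches of 30; recordings ran about 30 min. Growth rates were quantified per microtubule.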
# [18] = biological target: Tubulin beta-3 chain (Homo sapiens) (UniProt Q13509); experiment: Binding affinity to recombinant human C-terminal His-tagged beta3-tubulin expressed in insect cells assessed as reduction in microtubule growth by measuring microtubule growth rate at 1 uM measured up to 30 mins by microscopic analysis (reference value: 0.83 micrometer/min); settings: time min <=30; method in brief: as §5
# [19] = tested on: 518T2; experiment: Cell cycle arrest in mouse 518T2 cells assessed as increase in accumulation at G2/M-phase at 300 nM measured after 24 hrs by propidium iodide staining based flow cytometry; type: functional
# Method in brief: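 518T2 murine SCLC cells were exposed for 24 h to compound (300 nM) or DMSO vehicle. Cell cycle distribution was then read by flow cytometry.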
# [20] = tested on: 518T2; experiment: Binding affinity to beta-tubulin in mouse 518T2 cells measured after 1.5 hrs using Alexa Fluor 532 dye by copper-mediated click reaction based SDS PAGE analysis; type: cell-based
# Method in brief: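 Competition format in 518T2 murine SCLC cells, 1 million per well in DMEM with 5% FBS. Analogs in DMSO (100 nM to 50 μM) were dispensed first and cells plated onto them. Next day alkyne probe 24 (5 μM) was added for 1.5 h at 37 °C, 5% CO2. EC50 was taken from displacement of the 50 kDa band.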
# Tubulin beta-3 chain (Homo sapiens), sequence (Q13509 whole entry): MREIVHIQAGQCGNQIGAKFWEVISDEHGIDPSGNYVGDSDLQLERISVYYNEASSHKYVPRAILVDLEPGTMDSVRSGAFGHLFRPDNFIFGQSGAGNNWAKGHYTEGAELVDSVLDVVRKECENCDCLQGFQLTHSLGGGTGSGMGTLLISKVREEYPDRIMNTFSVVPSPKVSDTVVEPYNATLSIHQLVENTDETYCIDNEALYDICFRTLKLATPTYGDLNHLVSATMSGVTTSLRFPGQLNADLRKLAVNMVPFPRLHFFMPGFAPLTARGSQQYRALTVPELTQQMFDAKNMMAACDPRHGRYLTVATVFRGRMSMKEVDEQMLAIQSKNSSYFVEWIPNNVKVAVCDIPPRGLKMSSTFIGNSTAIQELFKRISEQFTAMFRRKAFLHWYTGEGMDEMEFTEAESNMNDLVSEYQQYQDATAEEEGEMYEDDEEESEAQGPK
# Tubulin beta-5 chain (Mus musculus), sequence (P99024 whole entry, the tested form may be a part): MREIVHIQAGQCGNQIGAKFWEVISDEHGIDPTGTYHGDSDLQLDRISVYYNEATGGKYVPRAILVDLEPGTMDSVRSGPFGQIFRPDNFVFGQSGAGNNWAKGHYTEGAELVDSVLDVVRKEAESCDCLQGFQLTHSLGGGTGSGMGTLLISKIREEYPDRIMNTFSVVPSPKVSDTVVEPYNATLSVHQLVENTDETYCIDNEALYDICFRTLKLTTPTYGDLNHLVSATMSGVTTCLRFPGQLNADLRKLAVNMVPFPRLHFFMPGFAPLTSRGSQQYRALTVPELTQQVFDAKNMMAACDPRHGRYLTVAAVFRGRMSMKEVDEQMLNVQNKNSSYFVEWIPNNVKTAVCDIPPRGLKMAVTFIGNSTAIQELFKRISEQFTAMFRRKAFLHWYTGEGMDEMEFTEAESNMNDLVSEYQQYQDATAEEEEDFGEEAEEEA
structure (smiles),measurement,setting,value
C#CCOc1cccc(N2CCN(C(=O)c3ccc(Cl)c([N+](=O)[O-])c3)CC2)c1,Activity,[1],Active
same,Activity,[2],Active
same,Activity,[3],Active
same,IC50,[4],1190 nM
same,Activity,[5],Active
O=C(c1ccc(Cl)c([N+](=O)[O-])c1)N1CCN(c2cc(Cl)ccc2Cl)CC1,IC50,[4],458 nM
Cc1ccc(Cl)cc1N1CCN(C(=O)c2ccc(I)c([N+](=O)[O-])c2)CC1,"beta-tubulin binding (probe competition, active/inactive)",[6],Active
COc1cccc(N2CCN(C(=O)c3ccc(Cl)c([N+](=O)[O-])c3)CC2)c1,"beta-tubulin binding (probe competition, active/inactive)",[6],Active
same,IC50,[4],1560 nM
COc1cc([C@@H]2c3cc4c(cc3[C@@H](O[C@@H]3O[C@@H]5CO[C@@H](C)O[C@H]5[C@H](O)[C@H]3O)[C@H]3COC(=O)[C@H]23)OCO4)cc(OC)c1O,Activity,[7],Active
same,Activity,[8],Active
same,Activity,[9],Active
same,Activity,[10],Active
same,Activity,[11],Active
same,Activity,[12],Active
Cc1ccc(Cl)cc1N1CCN(C(=O)c2ccc(OC(F)(F)F)c([N+](=O)[O-])c2)CC1,IC50,[4],20 nM
CC[C@]1(O)C[C@H]2CN(CCc3c([nH]c4ccccc34)[C@@](C(=O)OC)(c3cc4c(cc3OC)N(C=O)[C@H]3[C@@](O)(C(=O)OC)[C@H](OC(C)=O)[C@]5(CC)C=CCN6CC[C@]43[C@@H]65)C2)C1,"beta-tubulin binding (probe competition, active/inactive)",[6],inactive
Cc1ccc(C)c(N2CCN(C(=O)c3ccc(Cl)c([N+](=O)[O-])c3)CC2)c1,IC50,[4],1040 nM
O=C(c1ccc(Cl)cc1)N1CCN(c2ccccc2)CC1,Activity,[13],inactive
Cc1ccc(Cl)cc1N1CCN(C(=O)c2ccc(Cl)c([N+](=O)[O-])c2)CC1,"beta-tubulin binding (probe competition, active/inactive)",[6],Active
same,IC50,[14],1480 nM
COc1cc(OC)cc(N2CCN(C(=O)c3ccc(C=O)c([N+](=O)[O-])c3)CC2)c1,Activity,[15],0.31 um/min
same,Activity,[16],Dose-dependent effect
same,IC50,[4],127 nM
same,Activity,[17],Active
same,Activity,[18],0.67 um/min
Cc1ccc(Cl)cc1N1CCN(C(=O)c2ccc(Cl)cc2[N+](=O)[O-])CC1,IC50,[4],17000 nM
O=C(c1ccc(Cl)c([N+](=O)[O-])c1)N1CCN(c2ccccc2Cl)CC1,"beta-tubulin binding (probe competition, active/inactive)",[6],Active
same,IC50,[4],2950 nM
COc1ccc(N2CCN(C(=O)c3ccc(Cl)c([N+](=O)[O-])c3)CC2)cc1,IC50,[4],40300 nM
COc1cc2c(c(OC)c1OC)-c1ccc(OC)c(=O)cc1[C@@H](NC(C)=O)CC2,Activity,[19],Active
same,inhibition,[20],Dose-dependent effect
N#Cc1cccc(N2CCN(C(=O)c3ccc(Cl)c([N+](=O)[O-])c3)CC2)c1,IC50,[4],593 nM
